Tb hexokinase: Trypanosoma brucei hexokinase 1 inhibitors, primary screen, biochemical, G6PDH-coupled NADH absorbance, MLSCN library; hexokinase 1 [Trypanosoma brucei]; recombinant TbHK1, G6PDH-coupled NADH A340; inhibition, % at 10 µM; 220,000 compounds, 0.11% hits;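 active = inhibition of 50% or more in the single-dose primary screen; inactive = inhibition below 50%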
14-3-3 Bad PPI: inhibitors of 14-3-3 zeta/Bad binding, primary screen, biochemical, TR-FRET, bovine 14-3-3 zeta; 14-3-3 protein zeta/delta (Bos taurus), P63103; TR-FRET 14-3-3zeta/Dy647-pBad peptide displacement, 1 h; inhibition, % at 21.7 µM; 220,000 compounds, 0.71% hits; AID 781, 2007;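 active = inhibition above about 70%, limit read from the data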;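 note: 0% = full 14-3-3 plus peptide FRET controls and 100% = background without 14-3-3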
MDM2 E3 inh: MDM2-luciferase reporter signal enhancers, primary screen, MDM2 E3 ligase inhibitor project, cell-based, luminescence, 1536-well; E3 ubiquitin-protein ligase Mdm2 (Homo sapiens), Q00987; cell-based MDM2 ubiquitination luciferase reporter, 2 h; 0 = plate control, 100 = twice control, blank-subtracted; signal enhancement, % at 5 µM; 210,000 compounds, 0.11% hits;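 active = signal enhancement of 30% or more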;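 note: luminescence tracks abundance of the self-degrading MDM2-luciferase fusion protein; higher signal means inhibition of MDM2 E3 ligase activity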
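Test system: mammalian cells stably expressing self-ubiquitinating, self-degrading MDM2 E3–luciferase fusion; Amount: 2000 cells in each well; Medium: DMEM; Schedule: 4 h settle plus 2 h compound, 37 °C; Technique: SteadyLite luciferase luminescence after 15 min room-temperature reagent incubation; Benchmarks: plate control and blank wells.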
Wee1 stabilizer: Wee1 degradation inhibitors, primary screen, cell-based, HeLa, Wee1K328M-luciferase, luminescence | Wee1-like protein kinase (Homo sapiens), P30291 | HeLa Luc-Wee1K328M stability; 100% = proteasome inhibitor MG132 effect | reporter increase, % at 5 µM | 220,000 compounds, 1.2% hits;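 active = activation above the mean of all tested compounds plus 3 SD, set per screening run, cut at about 8.8% in these data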;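 note: cells exposed to compound for 20 h before luminescence read; 0% = DMSO alone and 100% = MG132 at 30 µM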
Target sequence (P30291 whole entry K328M): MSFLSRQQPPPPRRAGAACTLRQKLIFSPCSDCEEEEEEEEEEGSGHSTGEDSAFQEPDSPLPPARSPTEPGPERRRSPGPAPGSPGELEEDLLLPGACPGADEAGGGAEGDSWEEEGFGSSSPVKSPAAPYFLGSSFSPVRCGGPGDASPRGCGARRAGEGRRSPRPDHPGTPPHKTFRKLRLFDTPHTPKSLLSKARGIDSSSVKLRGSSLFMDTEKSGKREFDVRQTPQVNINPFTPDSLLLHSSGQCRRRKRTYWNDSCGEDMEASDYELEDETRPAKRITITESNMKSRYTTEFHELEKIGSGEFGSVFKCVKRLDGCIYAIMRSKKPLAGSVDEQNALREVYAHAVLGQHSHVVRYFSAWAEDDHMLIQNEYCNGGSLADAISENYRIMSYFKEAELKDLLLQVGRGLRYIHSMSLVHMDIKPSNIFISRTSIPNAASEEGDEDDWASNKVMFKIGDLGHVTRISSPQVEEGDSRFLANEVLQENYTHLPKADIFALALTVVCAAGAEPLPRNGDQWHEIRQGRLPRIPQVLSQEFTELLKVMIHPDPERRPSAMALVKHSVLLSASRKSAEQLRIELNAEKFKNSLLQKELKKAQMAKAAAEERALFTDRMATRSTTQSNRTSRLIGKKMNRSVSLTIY
Hck Nef HTS: inhibitors of Nef-activated human Hck kinase, primary screen, biochemical, Z-Lyte FRET, 384-well, Hck-YEEI; AID 463187, 2010; 220,000 compounds, 0.68% hits; inhibition, % at 20 µM; Recombinant Hck-YEEI plus Nef, Z-Lyte FRET kinase assay;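 active = Hck-Nef kinase inhibition above about 50%, limit read from the data; inactive = inhibition below that limit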;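 note: 0% = DMSO with Hck plus Nef and 100% = Hck alone without Nef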
Active calls of the source: *; · = not tested or not shown; [ ] = remark or other dose. This is a sample that favours compounds with a hit; in the whole collection about 2.7% have one here.

SMILES	Tb hexokinase	14-3-3 Bad PPI	MDM2 E3 inh	Wee1 stabilizer	Hck Nef HTS
CC1CCC(C(C)C)C(OCC(O)CN2CCN(Cc3ccccc3)CC2)C1 (stereo not given)	-2.0	73.8*	2.3	3.2	1.2
CCOC(=O)C/C(N)=N/NC(=O)c1ccc(Cl)cc1Cl	-2.9	-4.8	-7.9	10.8*	24.8
COC(=O)c1c(NC(C)=O)sc(C(=O)Nc2ccccc2)c1C	-1.5	-0.4	11.9	9.1*	28.3
COc1cc2c(cc1OC)C(c1ccccc1O)N(C1CC(=O)N(c3ccccc3)C1=O)CC2 (stereo not given)	-1.3	74.1*	2.6	-1.1	0.1
CCc1c(C)c2cc(Cl)c(O)c(CN(CC)CC)c2oc1=O	-32.0	6.2	-11.4	-1.4	114.9*
Cn1cccc1/C=C1\SC(=Nc2ccc(O)cc2)NC1=O	-3.0	-8.4	-5.8	-0.7	25.6
CCCCCn1c(NC(=O)c2ccco2)c(S(=O)(=O)c2ccc(C)cc2)c2nc3ccccc3nc21	-9.5	10.6	-13.4	0.1	56.2*
C=CCn1c(SCc2ccc3c(c2)OCO3)nc2scc(-c3ccco3)c2c1=O	-11.5	0.5	-13.1	1.4	1.2
COc1ccc(CCNC(=O)C2CCN(C(=O)c3ccc([N+](=O)[O-])cc3)CC2)cc1	-2.1	11.4	-7.8	-3.0	-5.4
CC(=O)N(C)C1=C(O)c2ccccc2C(=O)C1=O	-1.3	70.3*	-18.4	0.3	-0.3
Cc1cccc(NC(=O)CSc2nc(N)c(NC(=O)c3cccs3)c(=O)[nH]2)c1	2.0	-2.6	·	9.3*	-0.9
COCCCNC(=O)C1CCC(CNS(=O)(=O)c2ccc(C)cc2)CC1 (stereo not given)	6.0	-5.3	-2.5	1.2	-2.3
COc1ccc(C(=O)NNC(=O)CSc2nnc(-c3cccnc3)o2)cc1	-8.4	-16.3	-3.1	-2.1	16.9
Cn1nnnc1SCC1=C(C(=O)O)N2C(=O)C(NC(=O)C3CC3c3ccccc3)C2SC1 (stereo not given)	13.9	-0.9	-8.8	10.6*	9.7
COc1ccc(CCNc2ccncn2)cc1	2.6	72.4*	1.1	-1.2	1.4
O=C(COC(=O)c1ccc(Cl)cc1O)NCCN1C(=O)CSC1=O	-8.0	96.9*	·	1.5	2.4
O=C(Cn1nc(-c2ccccc2)ccc1=O)Nc1ccc(-n2cnnn2)cc1	-16.8	6.9	·	4.5	10.8
CCc1ccc(OCc2nnc(SCCN3CCOCC3)n2C)cc1	0.6	85.0*	-5.7	5.9	1.3
COc1cc(O)c(C(C)=O)c(CC(=O)O)c1	-20.6	13.9	-21.6	·	35.3
CC1(C)CC2CC(C)(CN2/C=C2/CCCCC2=O)C1 (stereo not given)	-14.2	-2.8	·	-1.3	33.6
CCCC(=O)Oc1ccc2c(C)cc(=O)oc2c1	10.1	-14.6	3.1	-2.1	76.6*
CCOc1ccc(N2C(=O)CC(Sc3nc(C)cc(C)n3)C2=O)cc1 (stereo not given)	6.3	-4.7	-20.3	4.8	4.1
COc1ccccc1/C=C/C=N/NC(=O)c1ccc2nc[nH]c2c1	-67.9	-2.7	-13.3	0.6	19.8
CN(c1cccc(NC(=O)Cc2ccccc2)c1)S(C)(=O)=O	0.2	-1.0	-6.3	-0.3	6.7
O=C(CCO)c1ccc(O)cc1	-6.6	74.5*	5.0	-0.4	25.8
SMILES	Tb hexokinase	14-3-3 Bad PPI	MDM2 E3 inh	Wee1 stabilizer	Hck Nef HTS
O=C(/C=C1\C(=O)Nc2ccccc21)/C=C1\C(=O)Nc2ccccc21	-4.8	93.3*	-10.1	0.6	-16.5
COC(=O)C(CO)NC(=O)C(C)NC(=O)CNC(=O)OCc1ccccc1 (stereo not given)	-3.4	2.0	-1.2	-4.1	27.7
CCOc1ccccc1N1CCN(C/C=C/c2ccc(N(C)C)cc2)CC1	1.3	78.2*[fluorescence artefact?]	·	-0.9	-26.3
CN1CCN(C(=O)c2ccccc2NC(=O)Cc2ccccc2)CC1	3.7	5.1	17.7	10.2*	3.6
Cc1ccc(N(Cc2cc3ccccc3[nH]c2=O)S(=O)(=O)c2ccccc2)cc1	0.0	10.4	1.6	-2.5	-0.5
CCOC(=O)c1cc2c(=O)n3cccc(C)c3nc2n(Cc2cccnc2)c1=N	-1.2	·	·	2.8	32.0
O=C1CN(C(=O)Cn2ncc(Cl)c(Cl)c2=O)c2ccccc2N1	-7.8	-8.0	-11.4	-1.0	11.6
Cc1cccc(Oc2ncnc3onc(C)c23)c1C	0.4	85.3*[fluorescence artefact?]	-12.1	-0.5	0.9
O=C(COc1cccnc1[N+](=O)[O-])NCCc1ccccc1	-8.2	43.1	-7.0	0.7	24.5
Cc1csc2c(=O)sc(NC(=O)c3cccs3)nc12	-16.2	-4.8	-14.4	-1.0	28.0
O=C(O)c1ccc(/C=N/N2CCN(Cc3cccc4ccccc34)CC2)cc1	-1.9	94.5*	-3.4	-2.2	7.3
O=C(CN1C(=O)c2ccccc2C1=O)Nc1ccccc1C(=O)N1CCCC1	-7.2	-17.1	-21.6	1.6	2.2
O=C1CC(c2ccccc2)CC(O)=C1C=NCc1ccccc1Cl (stereo not given)	0.3	-4.3	-1.7	9.3*	-0.3
O=C(N/N=C/c1coc2ccccc2c1=O)c1cn(-c2ccccc2)nc1-c1ccccc1	-5.4	6.5	-0.9	10.0*	39.3
Nc1c(C(=O)O)ccc2c1C(=O)c1ccccc1C2=O	-3.0	-1.5	3.3	1.7	14.3
Cc1nn(C)c(C)c1C1Nc2ccccc2C(=O)N1O (stereo not given)	-4.8	-14.0	·	2.9	0.6
COc1ccc2cc(C3CC(c4ccco4)=NN3S(C)(=O)=O)c(Cl)nc2c1 (stereo not given)	-19.0	1.6	-14.6	-1.9	-176.5
CCNC(=O)NC(=O)C(C)Oc1ccc(Br)cc1Br (stereo not given)	-2.4	-5.6	-7.0	-0.9	18.1
O=C(O)/C=C/C(=O)Nc1ccc(NC(=O)c2ccccc2)c(Cl)c1	-0.8	96.0*	-6.0	-2.2	6.1
COc1ccc(/C=C/C(=O)c2ccc3c(c2)OCO3)c(OC)c1	-7.4	4.1	-8.1	28.7*	1.0

Screening data as filed in PubChem BioAssay.
